Legend:
Calu-3 bearing nude mice [1] = experiment: In vivo antitumor activity; set-up: species or system BALB/c nude mice; details: intravenous, Dox-equivalent dose 6 mg kg−1 every four days, mean ± SD, n=5
Outline: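 Male and female BALB/c nude mice (22–35 g) received 1×10⁷ Calu-3 cells in 100 μL culture medium subcutaneously in the right back. At 30–50 mm³ tumors, mice were randomized (n = 5/group). Dosing was intravenous every four days, with PBS as control. Tumor volume was measured every four days. Mice were killed at 38 days and tumors weighed.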

Calu-3 [2] = experiment: Antiproliferative activity, CellTiter-Glo assay; assay type: cell-based, human; details: read-out: IC50 (72 Hours) Calu-3, 72 h incubation, triplicate
Outline: (§1)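 Cells were plated in 96-well plates and held 24 h at 37 °C in 5% CO2. Media with 10% FBS, 1% penicillin-streptomycin and 1% insulin were RPMI-1640 for BT474, EMEM for Calu-3 and Fibroblast Basal Medium for HLFs. Test compound or liposome was added at 0.001–100 μM for 72 h. Cells were PBS-washed before CellTiter-Glo luminescence. Triplicate runs; IC50 from dose-response plot.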

BT474 [3] = experiment: Apoptosis study; assay type: cell-based, human; details: BT474, 3 μM, 12 h, annexin V-FITC/PI, n=3
Outline: (§2)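 Cells were seeded at 2×10⁵ cells/mL in flasks and cultured 24 h. At 70% confluence they were exposed to 3 μM test compound in serum-free medium for 12 h. Cells were then trypsinized, washed in ice-cold PBS and resuspended in binding buffer at 2.5×10⁶ cells/mL. Staining with annexin V-FITC plus propidium iodide ran 15 min before flow cytometry.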

BT474 [4] = experiment: Antiproliferative activity, CellTiter-Glo assay; assay type: cell-based, human; details: read-out: IC50 (72 Hours) BT474, 72 h incubation, triplicate
Outline: as §1

MCF-7 3D tumor spheroids = experiment: Antiproliferative activity in multicellular 3D tumor spheroid; assay type: cell-based, human; details: read-out: 3D tumor spheroid IC50 (72 Hours) MCF-7, hanging drop spheroids, CellTiter-Glo 3D, mean ± SD, n=3
Outline: (§3)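 Hanging-drop spheroids seeded at 500 cells/μL in 40 μL of medium and formed over 24 h at 37 °C, 5% CO2, humidified. Spheroids moved to round-bottom 96-well plates in serum-free medium and treated with test compound at 0.01–100 μM for 72 h at 37 °C. Viability read by CellTiter-Glo 3D luminescence, and IC50 derived from the dose-response.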

[5] = tested on: Calu-3 3D tumor spheroids; experiment: as above; assay type: cell-based, human; details: read-out: 3D tumor spheroid IC50 (72 Hours) Calu-3, hanging drop spheroids, CellTiter-Glo 3D, mean ± SD, n=3
Outline: as §3

BT474 3D tumor spheroids = experiment: as above; assay type: cell-based, human; details: read-out: 3D tumor spheroid IC50 (72 Hours) BT474, hanging drop spheroids, CellTiter-Glo 3D, mean ± SD, n=3
Outline: as §3

Calu-3 bearing nude mice [6] = experiment: Toxicity study; assay type: in vivo, BALB/c nude mice
Outline: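 Same Calu-3 xenograft nude mice and intravenous dosing every four days, with a PBS control group. Body weight was recorded every four days during the efficacy study. At termination (38 days), heart, liver, spleen, kidney and lung tumor were formalin-fixed and paraffin-embedded. Sections of 5 μm were H&E-stained and examined microscopically by a toxicologist.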

MCF-7 spheroids = experiment: In vitro tumor growth inhibition in 3D tumor spheroids; assay type: cell-based, human; details: 3 μM, 5 days
Outline: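 MCF-7 cells (40 μL at 125 cells/μL) grown as hanging-drop spheroids at 37 °C, 5% CO2, humidified, until about 100–200 μm, then moved to round-bottom 96-well plates (day zero). Treated with test compound at 3 μM, with untreated controls. Imaged for five consecutive days under a 4× objective, and volume calculated as 0.5 × length × width².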

[7] = tested on: non-cancerous lung fibroblast cells (HLFs); experiment: Antiproliferative activity, CellTiter-Glo assay; assay type: cell-based, human; details: read-out: IC50 (72 Hours) HLFs, 72 h incubation, triplicate
Outline: as §1

Calu-3 [8] = experiment: Apoptosis study; assay type: cell-based, human; details: Calu-3, 3 μM, 12 h, annexin V-FITC/PI, n=3
Outline: as §2

**Q.** How did the “mean tumor size at 38 days after implantation” value (Calu-3 bearing nude mice [1]) turn out when `COc1cccc2c1C(=O)c1c(O)c3c(c(O)c1C2=O)C[C@@](O)(C(=O)CO)C[C@@H]3O[C@H]1C[C@H](N)[C@H](O)[C@H](C)O1` [Free Dox, Doxorubicin] was run?
**A.** Its value is 68.26 ± 25.89 mm^3.

**Q.** What about the “mean tumor weight at 38 days after implantation” value (Calu-3 bearing nude mice [1]) of the same compound?
**A.** The value was 162.8 ± 21.98 mg.

**Q.** What about the IC50 (Calu-3 [2]) of the same compound?
**A.** Its IC50 is 0.158 ± 0.075 µM.

**Q.** And the “total percentage of apoptosis” value (BT474 [3])?
**A.** Its value is 35.49%.

**Q.** What about the IC50 (BT474 [4]) of the same compound?
**A.** The IC50 was 0.399 ± 0.079 µM.

**Q.** And the IC50 (MCF-7 3D tumor spheroids)?
**A.** The IC50 was 0.548 ± 0.125 µM.

**Q.** What about the IC50 [5] of the same compound?
**A.** Its IC50 is 0.745 ± 0.054 µM.

**Q.** And the IC50 (BT474 3D tumor spheroids)?
**A.** The IC50 was 0.845 ± 0.058 µM.

**Q.** And the body weight loss (Calu-3 bearing nude mice [6]; Dox-equivalent 6 mg kg−1 every four days, 38 days after tumor implantation)?
**A.** The body weight loss was “significant weight loss”.

**Q.** What about the “histopathology of heart tissues” value (Calu-3 bearing nude mice [6]; H&E, at 38 days, compared to control group) of the same compound?
**A.** Its value is “some amount of vascular degeneration”.

**Q.** What about the “histopathology of liver and kidneys” value (Calu-3 bearing nude mice [6]; H&E, at 38 days, compared to control group (PBS)) of the same compound?
**A.** Its value is “no apparent inflammatory reaction, structural modification, or pathological abnormalities”.

**Q.** And the histopathology of spleen (Calu-3 bearing nude mice [6]; H&E, at 38 days, compared with control group)?
**A.** The histopathology of spleen was “loss of lymphoid blue matter and deposition of red matter”.

**Q.** What about the “inhibition of spheroid growth” value (MCF-7 spheroids) of the same compound?
**A.** Its value is “significant inhibition of spheroidal tumor growth”.

**Q.** And the IC50 [7]?
**A.** Its IC50 is 0.17 ± 0.082 µM.

**Q.** And the “total percentage of apoptosis” value (Calu-3 [8])?
**A.** Its value is 16.83%.

Reference: paper PMC8751737 (International journal of pharmaceutics, 2021)
